Source: PMC5616206 (Toxicology Reports, 2016)
Entries after “also recorded” stand apart in the source; their conditions may differ.

How the values were obtained:
[1] = In vitro metabolism by human liver microsomes; assay type: in vitro ADME; details: S807 incubation, relative to S807 at time = 0
[2] = test system: Sprague-Dawley Rats; assay: 13-week subchronic toxicity study on S807; assay type: in vivo, Crl:CD(SD)IGS BR rats; details: 2, 10, 20 mg/kg bw/day food ad-mix, 13 weeks
Method in brief: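 Crl:CD(SD)IGS BR rats, 20/sex/group, were given the test compound in the diet at 0 (control), 2, 10 or 20 mg/kg bw/day for 93 consecutive days.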

[3] = In vitro metabolism by rat liver microsomes; assay type: in vitro ADME, Sprague-Dawley rat; details: S807 incubation, relative to S807 at time = 0
[4] = test system: Male Swiss albino (CD-1) mice, bone marrow PCEs; assay: In vivo micronucleus assay in mice, S807
Method in brief: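 Swiss Albino (CD-1) mice received a single intraperitoneal injection of the test compound as a DMSO solution (132 mg/mL). Range finding used 3/sex/group at 500, 1000 or 2000 mg/kg bw, then added groups at 800 (3/sex) and 700 (3 males). The definitive phase used 175, 350 and 700 mg/kg bw, 21 animals/group. Readouts were bone-marrow mnPCE incidence and PCE/total erythrocyte ratio versus vehicle. Cyclophosphamide was the positive control.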

[5] = test system: S. typhimurium strains TA98, TA100, TA1535, TA1537 and E. coli strain WP2 uvrA; assay: Bacterial reverse mutation test; assay type: cell-based; details: 21–5000 μg/plate, plate incorporation and pre-incubation, ±S9
Method in brief: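 The assay followed OECD Guideline 471 and used S. typhimurium TA98, TA100, TA1535 and TA1537 and E. coli WP2 uvrA. It was run with and without S9 from livers of Aroclor 1254-treated Sprague-Dawley rats. One compound was tested at 21–5000 μg/plate by plate incorporation and pre-incubation. The other was tested at 50–5000 μg/plate in an initial toxicity-mutation test and a confirmatory mutation test.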

[6] = Dietary exposure estimates; set-up: species or system human
[7] = test system: Sprague-Dawley Rats; assay: 21-day dose-range finding toxicity study on S807; assay type: in vivo, Crl:CD(SD)IGS BR rats; details: 50, 100, 200 mg/kg bw/day food ad-mix, 21 days
Method in brief: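 Dose-range finder for the 90-day study. Crl:CD(SD)IGS BR rats, 5/sex/group, received the test compound continuously in the diet at 50, 100 or 200 mg/kg bw/day for 21 days. One group of 5/sex served as control and received the vehicle diet.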

[8] = test system: Chinese hamster ovary cells (CHO-WBL); assay: In vitro chromosome aberration test, CHO-WBL cells; assay type: cell-based
[9] = In vivo metabolism of S807 in rats; set-up: species or system Sprague-Dawley rats; details: male and female pooled rat plasma, 1 h post dose, 200 mg/kg bw oral
[10] = Pharmacokinetics of S807 in rats, single iv or oral dose; assay type: in vivo, Sprague-Dawley rats; details: for AUC(0-t) / Cmax / Tmax / Vd / half-life / clearance / bioavailability: Sprague-Dawley, rat, plasma; for clearance: CL (clearance), iv 1 mg/kg bw; for AUClast Ratio / Cmax Ratio: vs 20 mg/kg bw dose
Method in brief: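 Sprague-Dawley rats, 4/sex, received a 1 mg/kg bw IV bolus in 20% PEG400/10% ethanol/2% DMSO/68% saline. Sampling was via jugular cannula at pre-dose and 2 min to 8 h. Oral groups (4/sex/group) were gavaged once with 20, 50 or 200 mg/kg bw in 1% methylcellulose and sampled from 15 min to 24 h. Plasma was assayed for parent and metabolites.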

[11] = oral gavage 20 mg/kg bw, female
[12] = oral gavage 50 mg/kg bw, female
[13] = oral gavage 200 mg/kg bw, female

CCCC(CCC)NC(=O)c1ccc2c(c1)OCO2 [S807, N-(heptan-4-yl)benzo[d][1,3]dioxole-5-carboxamide]
% MS (EIC) Peak Area ([1]; 10 min): 89.4% | % MS (EIC) Peak Area ([1]; 20 min): 80.8% | % MS (EIC) Peak Area ([1]; 60 min): 65.0% | Findings [2]: No test-article related findings | NOEL [2]: 20 mg/kg bw/day | % MS (EIC) Peak Area ([3]; 10 min): 70.0% | % MS (EIC) Peak Area ([3]; 20 min): 34.0% | Micronucleus formation (in vivo), Result ([4]; 175, 350, 700 mg/kg bw (ip)): neither clastogenic nor aneugenic; also recorded: Negative | dose groups with deaths within 48 h of treatment ([4]; range finding, ip): ≥ 800 mg/kg bw | Reverse mutation (in vitro), Result [5]: not mutagenic; also recorded: Negative | NOEL as times the estimated dietary exposure (mTAMDI) ([6]; NOEL 20 mg/kg bw/day): 2560 times | margin of safety, NOEL vs estimated use ([6]; NOEL 20 mg/kg bw/day vs 4.9 μg/kg bw/day): > 4000 fold | Findings [7]: Lower bw gain in females at 200 mg/kg bw/day; increased liver weight in females at 100 and 200 mg/kg bw/day; histomorphological changes in livers of both male and females at all doses | NOEL [7]: < 50 mg/kg bw/day | Chromosome aberration (in vitro), Result ([8]; 21–5000 μg/mL, 3 h −S9, 3 h +S9, 18 h −S9): did not induce chromosomal aberrations; also recorded: Negative | test article concentration with precipitate in the cell cultures ([8]; all conditions): ≥ 62 µg/mL | MS (EIC) Peak Area [9]: 29,000,000 cps | AUC(0-t) ([10]; female, iv, 1 mg/kg): 342 ± 81.4 ng·h/mL | Cmax ([10]; female, iv, 1 mg/kg): 949 ± 222 ng/mL | Tmax ([10]; female, iv, 1 mg/kg): 0.033 h | Vd ([10]; female, iv, 1 mg/kg): 5.61 L/kg | half-life ([10]; female, iv, 1 mg/kg): 3.02 ± 0.92 h | clearance ([10]; female, iv, 1 mg/kg, female rat): 47.2 mL/min/kg | AUC(0-t) ([10]; female, po, 20 mg/kg): 166 ± 72.2 ng·h/mL | Cmax ([10]; female, po, 20 mg/kg): 187 ± 87.6 ng/mL | Tmax ([10]; female, po, 20 mg/kg): 0.25 h | bioavailability ([10]; female, po, 20 mg/kg): 2.43% | half-life ([10]; female, po, 20 mg/kg): 1.07 ± 0.67 h | AUC(0-t) ([10]; female, po, 50 mg/kg): 1410 ± 1020 ng·h/mL | Cmax ([10]; female, po, 50 mg/kg): 529 ± 379 ng/mL | Tmax ([10]; female, po, 50 mg/kg): 1 h | bioavailability ([10]; female, po, 50 mg/kg): 8.25% | half-life ([10]; female, po, 50 mg/kg): 1.17 ± 0.16 h | AUC(0-t) ([10]; female, po, 200 mg/kg): 108000 ± 27900 ng·h/mL | Cmax ([10]; female, po, 200 mg/kg): 9150 ± 2410 ng/mL | Tmax ([10]; female, po, 200 mg/kg): 3 h | bioavailability ([10]; female, po, 200 mg/kg): 158% | half-life ([10]; female, po, 200 mg/kg): 2.62 ± 0.2 h | CL as % of hepatic blood flow ([10]; iv, females): 85.5% | CL as % of hepatic blood flow ([10]; iv, males): 55.6% | AUC(0-t) ([10]; male, iv, 1 mg/kg): 491 ± 33.3 ng·h/mL | Cmax ([10]; male, iv, 1 mg/kg): 1110 ± 237 ng/mL | Tmax ([10]; male, iv, 1 mg/kg): 0.033 h | Vd ([10]; male, iv, 1 mg/kg): 4.63 L/kg | half-life ([10]; male, iv, 1 mg/kg): 3.02 ± 0.24 h | clearance ([10]; male, iv, 1 mg/kg, male rat): 30.7 mL/min/kg | AUC(0-t) ([10]; male, po, 20 mg/kg): 182 ± 70.5 ng·h/mL | Cmax ([10]; male, po, 20 mg/kg): 174 ± 95.1 ng/mL | Tmax ([10]; male, po, 20 mg/kg): 0.313 h | bioavailability ([10]; male, po, 20 mg/kg): 1.85% | half-life ([10]; male, po, 20 mg/kg): 1.14 ± 0.35 h | AUC(0-t) ([10]; male, po, 50 mg/kg): 4890 ± 4960 ng·h/mL | Cmax ([10]; male, po, 50 mg/kg): 1270 ± 1170 ng/mL | Tmax ([10]; male, po, 50 mg/kg): 1.5 h | bioavailability ([10]; male, po, 50 mg/kg): 19.9% | half-life ([10]; male, po, 50 mg/kg): 1.83 ± 0.61 h | AUC(0-t) ([10]; male, po, 200 mg/kg): 101000 ± 19500 ng·h/mL | Cmax ([10]; male, po, 200 mg/kg): 10500 ± 937 ng/mL | Tmax ([10]; male, po, 200 mg/kg): 4 h | bioavailability ([10]; male, po, 200 mg/kg): 103% | half-life ([10]; male, po, 200 mg/kg): 2.49 ± 0.07 h | AUClast Ratio [10, 11]: 1 | Cmax Ratio [10, 11]: 1 | AUClast Ratio ([10]; oral gavage 20 mg/kg bw, male): 1 | Cmax Ratio ([10]; oral gavage 20 mg/kg bw, male): 1 | AUClast Ratio [10, 12]: 8.49 | Cmax Ratio [10, 12]: 2.83 | AUClast Ratio ([10]; oral gavage 50 mg/kg bw, male): 26.9 | Cmax Ratio ([10]; oral gavage 50 mg/kg bw, male): 7.30 | AUClast Ratio [10, 13]: 651 | Cmax Ratio [10, 13]: 48.9 | AUClast Ratio ([10]; oral gavage 200 mg/kg bw, male): 555 | Cmax Ratio ([10]; oral gavage 200 mg/kg bw, male): 60.3
